Reference: ChEMBL document CHEMBL5137048, “Design and synthesis of water-soluble prodrugs of rifabutin for intraveneous administration” (Eur J Med Chem, 2022)
In brackets after ≈: the same amount, converted by molar mass.

Assays:
[1] = Stability in human plasma assessed as compound remaining at 6 hrs by HPLC-MS analysis; type: ADME, cell-free; details: read-out: Stability
Acinetobacter baumannii [2] = assay: Antibacterial activity against Acinetobacter baumannii HUMC1 assessed as inhibition of bacterial growth incubated for 20 hrs by microdilution assay; type: functional
Method in brief: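 Broth microdilution per CLSI against XDR A. baumannii HUMC1. Inoculum 5×10^5 CFU/mL in RPMI + 10% FCS, or in CAMHB + 50% human serum. Compounds tested as 2-fold dilutions from 32 µg/mL final. Plates incubated without shaking at 35 °C for 20 h. MIC read visually as the lowest concentration with no visible growth. Three independent replicates.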

Staphylococcus aureus [3] = assay: Antibacterial activity against Staphylococcus aureus assessed as reduction in bacterial growth in CAMHB preincubated 6 hrs followed by human serum addition and measured after 20 hrs by microdilution assay; type: functional; details: time 26 hrs
Method in brief: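 S. aureus USA300 UAMS-1625 in CAMHB. Drug at 10-fold the 32 µg/mL top concentration was first preincubated in 100% human serum for 6 h, then serially diluted 2-fold and bacteria added (5×10^5 CFU/mL inoculum). Plates held static at 35 °C for 20 h. MIC read visually. Three independent replicates.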

Staphylococcus aureus [4] = assay: Antibacterial activity against Staphylococcus aureus assessed assessed as reduction in bacterial growth in CAMHB in absence of human serum measured after 20 hrs by microdilution assay; type: functional
Method in brief: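 S. aureus USA300 UAMS-1625 in CAMHB without serum. CLSI broth microdilution, inoculum 5×10^5 CFU/mL, 2-fold dilutions from 32 µg/mL final. Plates held static at 35 °C for 20 h. MIC was the lowest concentration with no visible growth. Three independent replicates.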

[5] = Plasma concentration in CD-1 mouse at 7 mg/kg, iv measured after 24 hrs by LC-MS/MS analysis; type: ADME, organism-based; details: in vivo
Method in brief: (§1)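 Female CD-1 (RjOrl:SWISS) mice, 8 weeks old at delivery, 9 per compound, given a single IV bolus into a lateral tail vein at 5 mL/kg. Basic compounds were dosed in 0.9% NaCl with 26 mM HCl, with 10% DMSO added for the parent drug; the phosphate prodrug was dosed in PBS pH 7.4. Retrobulbar blood was taken at 5, 15, 30 min and 1, 2, 4, 8, 12, 24 h. Plasma rifabutin was quantified by LC-MS/MS against a calibration curve, with griseofulvin as internal standard.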

[6] = Water solubility of compound in PBS buffer at pH 7.4 by UPLC-MS analysis; type: physicochemical
Method in brief: (§2)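 Compounds were suspended at a nominal 10 or 50 mg/mL in PBS pH 7.4 or 26 mM HCl, vortexed, and mixed at 35 rpm for 24 h at RT. The mixture was centrifuged, the supernatant filtered and diluted 2000-fold in CH3CN, and analysed by UPLC-MS/MS (MRM). Solubility = AUC(buffer)/AUC(DMSO) × theoretical concentration.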

Acinetobacter baumannii [7] = assay: Antibacterial activity against Acinetobacter baumannii assessed as reduction in bacterial growth in CAMHB preincubated 6 hrs followed by human serum addition and measured after 20 hrs by microdilution assay; type: functional
[8] = Cmax in CD-1 mouse at 7 mg/kg, iv measured at 5 to 24 hrs by LC-MS/MS analysis; type: ADME, organism-based; design: dose 7 mg/kg, route iv; details: in vivo; method in brief: as §1
[9] = Tmax in CD-1 mouse at 7 mg/kg, iv measured at 5 to 24 hrs by LC-MS/MS analysis; type: ADME, organism-based; details: in vivo, time lower 5 hrs; method in brief: as §1
[10] = Elimination half life in CD-1 mouse at 7 mg/kg, iv measured at 5 to 24 hrs by LC-MS/MS analysis; type: ADME, organism-based; details: in vivo, time lower 5 hrs, read-out: LambdaZ (converted); method in brief: as §1
[11] = AUC (0 to infinity) in CD-1 mouse at 7 mg/kg, iv measured at 5 to 24 hrs by LC-MS/MS analysis; type: ADME, organism-based; design: dose 7 mg/kg, route iv; details: in vivo; method in brief: as §1
[12] = Chemical stability of compound by UPLC-MS/MS analysis; details: pH 7.4
[13] = Plasma concentration in CD-1 mouse at 6.5 mg/kg, iv measured after 24 hrs by LC-MS/MS analysis; type: ADME, organism-based; details: in vivo; method in brief: as §1
[14] = Water solubility of compound in HCL by UPLC-MS analysis; type: physicochemical; method in brief: as §2
[15] = Cmax in CD-1 mouse at 6.5 mg/kg, iv measured at 5 to 24 hrs by LC-MS/MS analysis; type: ADME, organism-based; design: time lower 5 hrs, dose 6.5 mg/kg, route iv; details: in vivo; method in brief: as §1
[16] = Tmax in CD-1 mouse at 6.5 mg/kg, iv measured at 5 to 24 hrs by LC-MS/MS analysis; type: ADME, organism-based; details: in vivo, time lower 5 hrs; method in brief: as §1
[17] = Elimination half life in CD-1 mouse at 6.5 mg/kg, iv measured at 5 to 24 hrs by LC-MS/MS analysis; type: ADME, organism-based; details: in vivo, time lower 5 hrs, read-out: LambdaZ (converted); method in brief: as §1
[18] = AUC (0 to infinity) in CD-1 mouse at 6.5 mg/kg, iv measured at 5 to 24 hrs by LC-MS/MS analysis; type: ADME, organism-based; design: dose 6.5 mg/kg, route iv; details: in vivo; method in brief: as §1
[19] = Cmax in CD-1 mouse at 5 mg/kg, iv measured at 5 to 24 hrs by LC-MS/MS analysis; type: ADME, organism-based; design: dose 5 mg/kg, route iv; details: in vivo; method in brief: as §1
[20] = Elimination half life in CD-1 mouse at 5 mg/kg, iv measured at 5 to 24 hrs by LC-MS/MS analysis; type: ADME, organism-based; details: in vivo, time lower 5 hrs, read-out: LambdaZ (converted); method in brief: as §1
[21] = AUC (0 to infinity) in CD-1 mouse at 5 mg/kg, iv measured at 5 to 24 hrs by LC-MS/MS analysis; type: ADME, organism-based; design: dose 5 mg/kg, route iv; details: in vivo; method in brief: as §1

Row | Compound | remaining at 6 h [1] [%] | MIC (Acinetobacter baumannii [2]) [mg/L] | MIC (Staphylococcus aureus [3]) [mg/L] | MIC (Staphylococcus aureus [4]) [mg/L] | solubility [6] [mg/mL] | MIC (Acinetobacter baumannii [7]) [mg/L] | Stability [12] [%] | solubility [14] [mg/mL] | other results
1 | COCCC(=O)O[C@@H]1[C@@H](C)[C@@H](O)[C@@H](C)[C@H](OC(C)=O)[C@H](C)[C@@H](OC)/C=C/O[C@@]2(C)Oc3c(C)c(O)c4c(c3C2=O)C2NC3(CCN(CC(C)C)CC3)NC2=C(NC(=O)/C(C)=C\C=C\[C@@H]1C)C4=O (stereo partly specified) | 99 | > 32 |  |  |  |  |  |  | 
2 | CO[C@H]1/C=C/O[C@@]2(C)Oc3c(C)c(O)c4c(c3C2=O)C2NC3(CCN(CC(C)C)CC3)NC2=C(NC(=O)/C(C)=C\C=C\[C@H](C)[C@H](OC(=O)CN(C)C(=O)CNC(=O)OCc2ccc(OP(=O)(O)O)cc2)[C@@H](C)[C@@H](O)[C@@H](C)[C@H](OC(C)=O)[C@@H]1C)C4=O (stereo partly specified) |  |  | 0.06 (≈ 0.0497 µM) | 32 (≈ 26.5 µM) | 4.5 (≈ 3730 µM) | 0.001 (≈ 0.000828 µM) | 101 |  | Drug uptake [5]: Active; Cmax [8]: 2.7 µg/mL; Tmax [9]: 4.98 min; half-life [10]: 2.9 h; AUC(0-inf) [11]: 8.2 µg·h/mL
3 | COCCC(=O)N1C2=C3NC(=O)/C(C)=C\C=C\[C@H](C)[C@H](O)[C@@H](C)[C@@H](O)[C@@H](C)[C@H](OC(C)=O)[C@H](C)[C@@H](OC)/C=C/O[C@@]4(C)Oc5c(C)c(O)c(c(c5C4=O)C2NC12CCN(CC(C)C)CC2)C3=O (stereo partly specified) | 2 |  |  |  |  |  |  |  | 
4 | COCCOC(=O)N1C2=C3NC(=O)/C(C)=C\C=C\[C@H](C)[C@H](O)[C@@H](C)[C@@H](O)[C@@H](C)[C@H](OC(C)=O)[C@H](C)[C@@H](OC)/C=C/O[C@@]4(C)Oc5c(C)c(O)c(c(c5C4=O)C2NC12CCN(CC(C)C)CC2)C3=O (stereo partly specified) | 86 | 0.06 (≈ 0.0631 µM) |  |  |  |  |  |  | 
5 | CO[C@H]1/C=C/O[C@@]2(C)Oc3c(C)c(O)c4c(c3C2=O)C2NC3(CCN(CC(C)C)CC3)NC2=C(NC(=O)/C(C)=C\C=C\[C@H](C)[C@H](OC(=O)CN(C)C(=O)CNC(=O)[C@@H](N)CCCCN)[C@@H](C)[C@@H](O)[C@@H](C)[C@H](OC(C)=O)[C@@H]1C)C4=O (stereo partly specified) |  |  | 0.06 (≈ 0.0543 µM) | 16 (≈ 14.5 µM) | > 50 | 0.001 (≈ 0.000905 µM) | 99 | 34.4 (≈ 31100 µM) | Drug uptake [13]: Active; Cmax [15]: 0.3 µg/mL; Tmax [16]: 4.98 min; half-life [17]: 10.7 h; AUC(0-inf) [18]: 1 µg·h/mL
6 | CO[C@H]1/C=C/O[C@@]2(C)Oc3c(C)c(O)c4c(c3C2=O)C2NC3(CCN(CC(C)C)CC3)NC2=C(NC(=O)/C(C)=C\C=C\[C@H](C)[C@H](OC(=O)CN(C)C(=O)COC(=O)CN(C)C)[C@@H](C)[C@@H](O)[C@@H](C)[C@H](OC(C)=O)[C@@H]1C)C4=O (stereo partly specified) |  |  | 0.06 (≈ 0.0564 µM) | 1 (≈ 0.941 µM) | 0.7 (≈ 658 µM) | 0.001 (≈ 0.000941 µM) | 101 | 12.2 (≈ 11500 µM) | Drug uptake [13]: Active; Cmax [15]: 1.1 µg/mL; Tmax [16]: 4.98 min; half-life [17]: 3 h; AUC(0-inf) [18]: 6.7 µg·h/mL
7 | CO[C@H]1/C=C/O[C@@]2(C)Oc3c(C)c(O)c4c(c3C2=O)C2=NC3(CCN(CC(C)C)CC3)NC2=C(NC(=O)/C(C)=C\C=C\[C@H](C)[C@H](O)[C@@H](C)[C@@H](O)[C@@H](C)[C@H](OC(C)=O)[C@@H]1C)C4=O [RIFABUTIN] |  | 0.002 (≈ 0.00236 µM) | 0.03 (≈ 0.0354 µM) | 0.016 (≈ 0.0189 µM) | 0.2 (≈ 236 µM) | 0.00025 (≈ 0.000295 µM) |  | 17.7 (≈ 20900 µM) | Cmax [19]: 2.2 µg/mL; half-life [20]: 3.4 h; AUC(0-inf) [21]: 6.6 µg·h/mL
